Data taken from ChEMBL document CHEMBL4024783, “Alkylated Piperazines and Piperazine-Azole Hybrids as Antifungal Agents” (J Med Chem, 2018).
In brackets after ≈: the same amount, converted by molar mass.

Columns and labels:
Candida albicans [1] = assay: Antifungal activity against itraconazole and fluconazole resistant Candida albicans ATCC MYA-1003 after 48 hrs by broth dilution method; assay type: functional; details: Candida albicans, ATCC MYA-1003, 48 h
In short: (§1)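 CLSI M27-A3 broth microdilution with minor modifications. Overnight YPD culture grown at 35 °C, 200 rpm, adjusted to OD600 0.12, diluted in RPMI 1640 buffered to pH 7.0 with 0.165 M MOPS to a final 1–2 × 10^3 CFU/mL. Test compounds at 0.015–31.3 µg/mL, 48 h at 35 °C, DMSO <1.25%. […] Triplicate.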

Candida albicans [2] = assay: Antifungal activity against itraconazole and fluconazole susceptible Candida albicans ATCC MYA-2310 after 48 hrs by broth dilution method; assay type: functional; details: Candida albicans, ATCC MYA-2310, 48 h
Aspergillus terreus = assay: Antifungal activity against Aspergillus terreus ATCC MYA-3633 after 48 hrs by broth dilution method; assay type: functional; details: Aspergillus terreus, ATCC MYA-3633, 48 h
In short: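 Molds tested per CLSI M38-A2. Spores were harvested from sporulating PDA cultures by filtering through glass wool and counted on a hemocytometer. Serial dilutions (0.03–31.3 µg/mL) were made in RPMI 1640 buffered to pH 7.0 with 0.165 M MOPS, final inoculum 5 × 10^5 CFU/mL.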

Candida parapsilosis = assay: Antifungal activity against Candida parapsilosis ATCC 22019 after 48 hrs by broth dilution method; assay type: functional; details: Lodderomyces parapsilosis, ATCC 22019, 48 h
Aspergillus nidulans = assay: Antifungal activity against Aspergillus nidulans ATCC 38163 after 48 hrs by broth dilution method; assay type: functional; details: Aspergillus nidulans, ATCC 38163, 48 h
In short: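 A. nidulans run per CLSI M38-A2. PDA spores were filtered through glass wool and counted by hemocytometer. Test range 0.03–31.3 µg/mL in MOPS-buffered RPMI 1640 (pH 7.0), final 5 × 10^5 CFU/mL.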

Candida albicans [3] = assay: Antifungal activity against Candida albicans ATCC 10231 after 48 hrs by broth dilution method; assay type: functional; details: ATCC 10231, 48 h
Aspergillus flavus = assay: Antifungal activity against Aspergillus flavus ATCC MYA-3631 after 48 hrs by broth dilution method; assay type: functional; details: ATCC MYA-3631, 48 h
Nakaseomyces glabratus = assay: Antifungal activity against Candida glabrata ATCC 2001 after 48 hrs by broth dilution method; assay type: functional, CBS 138; details: Nakaseomyces glabratus, CBS 138, 48 h
Candida albicans [4] = assay: Antifungal activity against itraconazole and fluconazole resistant Candida albicans ATCC MYA-1237 after 48 hrs by broth dilution method; assay type: functional; details: Candida albicans, ATCC MYA-1237, 48 h; in short: as §1
Candida albicans [5] = assay: Antifungal activity against itraconazole and fluconazole resistant Candida albicans ATCC 90819 after 48 hrs by broth dilution method; assay type: functional; details: Candida albicans, ATCC 90819, 48 h; in short: as §1
Pichia kudriavzevii = assay: Antifungal activity against Candida krusei ATCC 6258 after 48 hrs by broth dilution method; assay type: functional; details: Pichia kudriavzevii, ATCC 6258, 48 h
In short: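 Yeasts tested per CLSI M27-A3 with minor changes. An overnight YPD culture (35 °C, 200 rpm) was adjusted to OD600 0.12 and diluted in MOPS-buffered RPMI 1640 (pH 7.0) to a final 1–2 × 10^3 CFU/mL. Compounds 0.015–31.3 µg/mL, DMSO <1.25%.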

Candida albicans [6] = assay: Antifungal activity against itraconazole and fluconazole susceptible Candida albicans ATCC MYA-2876 after 48 hrs by broth dilution method; assay type: functional; details: Candida albicans, ATCC MYA-2876, 48 h
Candida albicans [7] = assay: Antifungal activity against Candida albicans ATCC 64124 after 48 hrs by broth dilution method; assay type: functional; details: Candida albicans, ATCC 64124, 48 h; in short: as §1

Row | Structure (SMILES) | MIC (Candida albicans [1]) | MIC (Candida albicans [2]) | MIC (Aspergillus terreus) | MIC (Candida parapsilosis) | MIC (Aspergillus nidulans) | MIC (Candida albicans [3]) | MIC (Aspergillus flavus) | MIC (Nakaseomyces glabratus) | MIC (Candida albicans [4]) | MIC (Candida albicans [5]) | MIC (Pichia kudriavzevii) | MIC (Candida albicans [6]) | MIC (Candida albicans [7])
1 | OC(CNCCN1CCOCC1)(Cn1cncn1)c1ccc(F)cc1F (stereo not given) | > 85.2 µM | > 85.2 µM | > 85.2 µM | 85.2 µM (≈ 31.3 µg/mL) | > 85.2 µM | 85.2 µM (≈ 31.3 µg/mL) | > 85.2 µM | 85.2 µM (≈ 31.3 µg/mL) | 85.2 µM (≈ 31.3 µg/mL) | > 85.2 µM | > 85.2 µM | 85.2 µM (≈ 31.3 µg/mL) | 85.2 µM (≈ 31.3 µg/mL)
2 | CCCCCCCCCCCN1CCN(CC(O)(Cn2cncn2)c2ccc(F)cc2F)CC1 (stereo not given) | 32.8 µM (≈ 15.7 µg/mL) | 32.8 µM (≈ 15.7 µg/mL) | 4.1 µM (≈ 1.96 µg/mL) | 0.5 µM (≈ 0.239 µg/mL) | 4.1 µM (≈ 1.96 µg/mL) | 4.1 µM (≈ 1.96 µg/mL) | 4.1 µM (≈ 1.96 µg/mL) | 8.2 µM (≈ 3.92 µg/mL) | 32.8 µM (≈ 15.7 µg/mL) | 32.8 µM (≈ 15.7 µg/mL) | 4.1 µM (≈ 1.96 µg/mL) | 16.4 µM (≈ 7.83 µg/mL) | 32.8 µM (≈ 15.7 µg/mL)
3 | CCCCCCCCCCCCCCN1CCN(CC(O)(Cn2cncn2)c2ccc(F)cc2F)CC1 (stereo not given) | 3.8 µM (≈ 1.97 µg/mL) | 7.5 µM (≈ 3.9 µg/mL) | 1.9 µM (≈ 0.987 µg/mL) | > 60.2 µM | 3.8 µM (≈ 1.97 µg/mL) | 3.8 µM (≈ 1.97 µg/mL) | 0.9 µM (≈ 0.468 µg/mL) | > 60.2 µM | 7.5 µM (≈ 3.9 µg/mL) | 3.8 µM (≈ 1.97 µg/mL) | 1.9 µM (≈ 0.987 µg/mL) | 15 µM (≈ 7.8 µg/mL) | 60.2 µM (≈ 31.3 µg/mL)
4 | CC[C@H](C)C[C@H](C)CCCCCCCCC(=O)N[C@H]1C[C@@H](O)[C@@H](NCCN)NC(=O)[C@@H]2[C@@H](O)CCN2C(=O)[C@H]([C@H](O)CCN)NC(=O)[C@H]([C@H](O)[C@@H](O)c2ccc(O)cc2)NC(=O)[C@@H]2C[C@@H](O)CN2C(=O)[C@H]([C@@H](C)O)NC1=O [CASPOFUNGIN] | 0.4 µM (≈ 0.437 µg/mL) | 0.1 µM (≈ 0.109 µg/mL) | > 25.8 µM | 1.6 µM (≈ 1.75 µg/mL) | > 25.8 µM | 0.8 µM (≈ 0.875 µg/mL) | > 25.8 µM | 0.05 µM (≈ 0.0547 µg/mL) | 0.2 µM (≈ 0.219 µg/mL) | 0.1 µM (≈ 0.109 µg/mL) | 0.4 µM (≈ 0.437 µg/mL) | 0.05 µM (≈ 0.0547 µg/mL) | 0.2 µM (≈ 0.219 µg/mL)
5 | OC(CN1CCOCC1)(Cn1cncn1)c1ccc(F)cc1F (stereo not given) | 96.5 µM (≈ 31.3 µg/mL) | 24 to 96.5 µM (≈ 7.78 to 31.3 µg/mL) | 48.1 µM (≈ 15.6 µg/mL) | > 96.5 µM | 6 µM (≈ 1.95 µg/mL) | > 96.5 µM | 24 µM (≈ 7.78 µg/mL) | 96.5 µM (≈ 31.3 µg/mL) | > 96.5 µM | 12 to 96.5 µM (≈ 3.89 to 31.3 µg/mL) | > 96.5 µM | > 96.5 µM | > 96.5 µM
6 | CCCCCN1CCNCC1 | > 200 µM | > 200 µM | > 200 µM | > 200 µM | > 200 µM | > 200 µM | > 200 µM | > 200 µM | > 200 µM | > 200 µM | > 200 µM | > 200 µM | > 200 µM
7 | CN1CCN(CC(O)(Cn2cncn2)c2ccc(F)cc2F)CC1 (stereo not given) | 92.8 µM (≈ 31.3 µg/mL) | 23.1 µM (≈ 7.79 µg/mL) | 92.8 µM (≈ 31.3 µg/mL) | 2.9 µM (≈ 0.978 µg/mL) | 2.9 µM (≈ 0.978 µg/mL) | 23.1 µM (≈ 7.79 µg/mL) | 92.8 µM (≈ 31.3 µg/mL) | 92.8 µM (≈ 31.3 µg/mL) | 92.8 µM (≈ 31.3 µg/mL) | 92.8 µM (≈ 31.3 µg/mL) | 46.2 µM (≈ 15.6 µg/mL) | 23.1 µM (≈ 7.79 µg/mL) | 92.8 µM (≈ 31.3 µg/mL)
8 | CCCCCCCCCCN1CCNCC1 | 68.9 µM (≈ 15.6 µg/mL) | 68.9 µM (≈ 15.6 µg/mL) | 68.9 µM (≈ 15.6 µg/mL) | 68.9 µM (≈ 15.6 µg/mL) | 68.9 µM (≈ 15.6 µg/mL) | 68.9 µM (≈ 15.6 µg/mL) | 138 µM (≈ 31.3 µg/mL) | 34.5 µM (≈ 7.81 µg/mL) | 68.9 µM (≈ 15.6 µg/mL) | 68.9 µM (≈ 15.6 µg/mL) | 34.5 µM (≈ 7.81 µg/mL) | 68.9 µM (≈ 15.6 µg/mL) | 68.9 µM (≈ 15.6 µg/mL)
9 | CCCCCCCCN1CCNCC1 | > 158 µM | > 158 µM | > 158 µM | > 158 µM | > 158 µM | > 158 µM | > 158 µM | > 158 µM | > 158 µM | > 158 µM | > 158 µM | > 158 µM | > 158 µM
10 | CCCCCCCCCCCCCCN1CCOCC1 | > 110 µM | > 110 µM | > 110 µM | > 110 µM | > 110 µM | > 110 µM | > 110 µM | > 110 µM | > 110 µM | > 110 µM | > 110 µM | > 110 µM | > 110 µM
